Reference: paper PMC3457677 (International Journal of Nanomedicine, 2012)
Converted amounts (≈) assume the structure as drawn.

Experiments:
[1] = cited from earlier work
[2] = In vivo pharmacokinetics after intravenous bolus; set-up: species or system Wistar rats; conditions: male, Wistar, rat, plasma, 4.7 mg/kg
In short: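 Fasted male Wistar rats (200–250 g) under urethane anaesthesia received a jugular vein injection of 4.7 mg/kg. The free-drug solution was in ethanol/PEG 400/tetraglycol/water. Heart blood (0.3 mL) was taken at set times, and plasma was extracted with dichloromethane using diclofenac as internal standard, then analysed by HPLC-ECD. A compartment model was fitted; AUC0–∞ by trapezoidal rule plus extrapolation, Cl = dose/AUC0–∞; n = 3.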

[3] = tested on: human oral squamous cell carcinoma (Ca9-22) cell line; assay: MTT cytotoxicity assay; format: cell-based; conditions: Ca9-22, 72 h, read-out: IC50 (μg/mL) on cell lines Ca9-22
In short: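 Ca9-22 cells grown in DMEM with 10% FBS and 1% antibiotics at 37°C, 5% CO2. Seeded at 5 × 10^4 cells/well and grown to confluence. Free or SLN-encapsulated test compound (added solution at 40 μg/mL) applied for 72 hours. After a PBS wash, MTT (25 μg/mL) for 2 h, then DMSO. Absorbance read at 550 nm; IC50 from a four-parameter logistic fit.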

[4] = Biodistribution in tissues and organs after intravenous administration; format: in vivo; conditions: Wistar rats, 4.7 mg/kg intravenous, 30 minutes
[5] = cited from earlier work; remark: listed apart in the source
[6] = tested on: human breast adenocarcinoma (MDA-MB-231) cell line; assay: MTT cytotoxicity assay; format: cell-based; conditions: MDA-MB-231, 72 h, read-out: IC50 (μg/mL) on cell lines MDA-MB-231
In short: (§1)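 Cells were grown in DMEM with 10% FBS and 1% antibiotics at 37°C under 5% CO2 and seeded in 96-well plates at 5 × 10^4 cells/well (A549: 5 × 10^3) until confluent. Free or SLN-encapsulated compound was added for 72 h. After a PBS wash, MTT (25 μg/mL) was given for 2 h, formazan was dissolved in DMSO and read at 550 nm. IC50 came from a four-parameter logistic fit; n = 6.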

[7] = tested on: human hepatocellular liver carcinoma (HepG2) cell line; assay: MTT cytotoxicity assay; format: cell-based; conditions: HepG2, 72 h, read-out: IC50 (μg/mL) on cell lines HepG2
In short: as §1

[8] = tested on: human breast adenocarcinoma with estrogen receptor (MCF7) cell line; assay: MTT cytotoxicity assay; format: cell-based; conditions: MCF7, 72 h, read-out: IC50 (μg/mL) on cell lines MCF7
In short: as §1

[9] = tested on: human lung carcinoma (A549) cell line; assay: MTT cytotoxicity assay; format: cell-based; conditions: A549, 72 h, read-out: IC50 (μg/mL) on cell lines A549
In short: as §1

[10] = Solubility of PK-L4 in aqueous and receptor media; format: physicochemical; conditions: compared: pH 7.4 PBS, pH 7.4 PBS containing 1% F-68, pH 7.4 PBS containing 1% F-127
In vitro release study = format: physicochemical; conditions: pH 7.4 PBS containing 1% F-127
In short: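 Dialysis bags (MWCO 12,000–14,000 Da, pre-soaked 12 h in water) held 1 mL SLN suspension in 100 mL pH 7.4 phosphate buffer with 1% Pluronic F-127 (sink) at 37°C. At intervals, 1 mL receiver aliquots were withdrawn and replaced with fresh medium. Drug was quantified by C18 HPLC with electrochemical detection. Release percentage was fitted to kinetic models; n = 4.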

Row | SMILES | half-life in plasma [1] [min] | AUC(0-inf) [2] [ng·h/mL] | MRT [2] [min] | Vd [2] [L/kg] | clearance [2] [mL/min/kg] | half-life ([2]; half-life alpha, after intravenous bolus, rat plasma) [min] | IC50 [3] [µg/mL] | Main sites of PK-L4 deposition in tissues [4] | Solubility in water and biocompatible media [5] | IC50 [6] [µg/mL] | IC50 [7] [µg/mL] | IC50 [8] [µg/mL] | IC50 [9] [µg/mL] | Solubility of PK-L4 in receptor media [10] | Best-fitting release kinetics model (In vitro release study)
1 | COc1cc(NS(C)(=O)=O)ccc1Nc1c2ccccc2nc2ccccc12 [Amsacrine] | 20 to 30 |  |  |  |  |  |  |  |  |  |  |  |  |  | 
2 | COc1ccc(Nc2c3ccccc3nc3occ(Cl)c23)cc1 [PK-L4, 3-Chloro-4-[(4-methoxyphenyl)amino]furo[2,3-b]quinoline] |  | 1160 ± 87 | 61 ± 8.7 | 4.12 ± 0.395 | 67.9 | 4.68 ± 1.38 | 0.04 (≈ 0.123 µM) | mainly located in the spine, followed by the lungs, brain, small intestine, and heart | water insoluble | 2.14 (≈ 6.59 µM) | 0.04 (≈ 0.123 µM) | 8.47 (≈ 26.1 µM) | 0.11 (≈ 0.339 µM) | pH 7.4 PBS containing 1% F-127 exhibited the best solubility | Higuchi order
3 | COc1cccc2c1C(=O)c1c(O)c3c(c(O)c1C2=O)C[C@@](O)(C(=O)CO)C[C@@H]3O[C@H]1C[C@H](N)[C@H](O)[C@H](C)O1 [Doxorubicin solution, reference compound] |  |  |  |  |  |  | 0.14 (≈ 0.258 µM) |  |  | 0.51 (≈ 0.938 µM) | 0.11 (≈ 0.202 µM) | 0.43 (≈ 0.791 µM) | 0.4 (≈ 0.736 µM) |  | 
